PKA-R1A activ – PKA-R1A complex activation. P00514+P68181. PKA-R1A dissociation, Cy5-IP20 fluorescence polarization; scaled: DMSO 0%, 113 µM cGMP 100%. activation, % at 11.4 µM. 340,000 tested, 0.083% active. AID 504707;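 active = percent activation above the mean of all tested compounds plus 3 SD, cut at about 19% in these data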;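 also: higher means more PKAc released from R1A so a rise in polarization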
VIM-2 inhibitor – blocks Pseudomonas aeruginosa VIM-2 metallo-beta-lactamase. purified VIM-2, nitrocefin hydrolysis, epi-absorbance fluorescence. inhibition, % at 5.6 µM. 290,000 tested, 0.89% active;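 active = inhibition above the mean of all tested compounds plus 3 SD, cutoff set per screening run, cut at about 7.5% in these data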;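 also: red hydrolysis product quenches plate fluorescence so inhibitors raise well fluorescence; 0% = enzyme with DMSO and 100% = DMSO without enzyme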
MsrA inh – inhibitors of bovine MsrA | inhibition, % at 15.5 µM | 360,000 tested, 0.75% active | AID 651718 | purified bovine MsrA, absorbance read-out; in the data active = inhibition above about 4.5%;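 also: 0% = vehicle wells with enzyme and 100% = reference inhibitor wells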
IMP-1 inh – inhibitors of Pseudomonas aeruginosa IMP-1 metallo-beta-lactamase; 290,000 tested, 0.45% active; inhibition, % at 5.6 µM; purified IMP-1, nitrocefin hydrolysis, epi-absorbance fluorescence;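 active = inhibition above the mean plus 3 SD of all compounds in the same screening run, cut at about 4.5% in these data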;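 also: 0% = IMP-1 with DMSO and 100% = DMSO wells lacking enzyme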
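Material – recombinant IMP-1 enzyme, purified · Amount – IMP-1 0.2 nM before substrate addition · Medium – HEPES buffer pH 7.1 with ZnSO4 and Brij 35 · Timing – 25 °C, 15 min preincubation, 25 min reaction · Measured by – plate fluorescence quenching by hydrolysis product, ex 480/em 530 nm · Read-out – percent enzyme inhibition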
bovine MsrA act – bovine methionine sulfoxide reductase A activation. AID 602163. activation, % at 10.6 µM. 360,000 tested, 0.3% active. purified bovine MsrA, absorbance read-out; in the data active = activation above about 7.5%;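 also: 0% = vehicle and 100% = reference activator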
PKA-R2B activ – PKA-R2B complex activation. P22694+P31323. PKA-R2B holoenzyme dissociation, Cy5-IP20 fluorescence polarization; R2B truncated from residue 108, S112A mutant; 0% DMSO only, 100% 113 µM cGMP. activation, % at 11.4 µM. 340,000 tested, 0.079% active. AID 504700;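 active = activation above a cutoff set at the mean over all compounds plus 3 SD, cut at about 18% in these data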;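 also: higher means more holoenzyme dissociation and a rise in polarization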
Target sequence (P31323 whole entry, looked up, other chains not shown, the tested form may be a part): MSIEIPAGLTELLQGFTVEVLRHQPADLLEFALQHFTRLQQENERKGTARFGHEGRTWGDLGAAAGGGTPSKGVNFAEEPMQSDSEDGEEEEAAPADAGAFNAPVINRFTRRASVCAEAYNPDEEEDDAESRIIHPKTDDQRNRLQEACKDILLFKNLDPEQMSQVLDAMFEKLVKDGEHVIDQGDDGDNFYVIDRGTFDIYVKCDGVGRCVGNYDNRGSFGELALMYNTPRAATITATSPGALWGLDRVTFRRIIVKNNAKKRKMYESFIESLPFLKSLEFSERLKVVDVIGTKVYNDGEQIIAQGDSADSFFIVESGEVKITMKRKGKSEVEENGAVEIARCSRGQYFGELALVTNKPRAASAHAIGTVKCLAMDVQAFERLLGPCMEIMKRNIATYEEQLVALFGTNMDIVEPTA
Active calls of the source: *; x = no result given. Hits are enriched below; roughly 2.1% of the tested compounds scored in any of these assays.

SMILES	PKA-R1A activ	VIM-2 inhibitor	MsrA inh	IMP-1 inh	bovine MsrA act	PKA-R2B activ
COc1ccc(-c2cc(C(F)(F)F)nc(-n3cncn3)n2)cc1	-3	11*	2	-2	-12	-12
CC[C@@H](C)[C@H](CN[C@H](CNC)[C@@H](C)O)NCCc1ccc(OC)cc1	11	11*	0	0	-2	4
Cc1cc(C)c(S(=O)(=O)N2CCCCC2)c(C)c1N(C)S(=O)(=O)c1ccccc1	3	-2	0	-2	9.7*	-4
Cc1cc(C)c(NC(=O)CSc2nnc(SCC(=O)Nc3c(C)cc(C)cc3C)n2N)c(C)c1	-5	-4	0	7.2*	-1	4
O=C(Nc1ccc(F)cc1)C(c1cc2ccccc2o1)N1CCN(c2ccncc2)CC1 (stereo unspecified)	x	x	-1	x	x	x
CC1(c2nnc(Cc3ccccc3)o2)CC(c2ccc(Br)cc2)=NO1 (stereo unspecified)	0	x	0	x	-1	-9
CCN1CCCC1CN(Cc1cc2ccc(C)cc2[nH]c1=O)C(=S)Nc1ccc(OC)cc1 (stereo unspecified)	-2	-2	0	-1	-1	5
COc1cc2c(cc1OC)C(c1ccccc1)CC2=O (stereo unspecified)	-5	2	0	10*	-4	-7
COC(=O)Cc1nnn2c1[C@H](C)[C@H](c1ccccc1Br)OC[C@@H]2c1ccccc1	x	x	0	x	x	x
CCCN(CC(=O)Nc1ccccc1C)C(=O)/C=C/c1ccc(OCC)c(OC)c1	-4	x	2	x	-10	0
O=C(O)c1cccnc1C(=O)N1CCc2c([nH]c3ccccc23)C1C(F)(F)F (stereo unspecified)	x	9.4*	-2	-3	0	x
O=Cc1cc2ccccc2nc1SCc1ccc(Cl)c(Cl)c1	-5	-1	-1	4.7*	-4	9
COC(=O)C1=C(C)N(Cc2ccccc2C(F)(F)F)C(=NCc2ccc(OC)cc2)NC1c1cccc(F)c1 (stereo unspecified)	x	x	0	x	x	x
CCOc1ccc(Nc2cc(C)nc3nc(C)nn23)cc1	-6	8.4*	1	1	-5	-7
C=CCn1c2ccccc2c2nnc(SCC(N)=O)nc21	6	8.9*	3	-2	-3	8
COC(=O)C1=C(C)N(CC(C)C)C(=S)NC1c1cccc(F)c1 (stereo unspecified)	x	x	1	x	x	x
COc1ccc(C2/C(=C(/O)c3ccccc3)C(=O)C(=O)N2CCCN2CCOCC2)cc1 (stereo unspecified)	13	-1	3	-2	-2	1
CCCCNC(=O)CC1S/C(=N/N=C/c2ccc(OC)cc2)NC1=O (stereo unspecified)	5	-2	1	-2	-1	-6
Cc1cccn2c(=O)c3cc(C(=O)NCCc4ccccc4)c(=N)n(Cc4ccco4)c3nc12	-7	9.1*	-1	-4	0	1
O=C(NCCN1CCN(c2ccccc2F)CC1)c1cccn2c(=O)c3ccccc3nc12	4	0	1	-1	-3	11
COC(=O)[C@]12C[C@H](CC(=O)N3CCC(c4ccccc4)CC3)C(=O)N(Cc3ccc4c(c3)OCO4)C1=C[C@H](COCc1ccccc1)O[C@@H]2C	x	x	1	x	x	x
CCOC(=O)c1c(N)sc(=S)c2c1CCC2	1	2	-1	12*	-10	0
C[C@H](CO)N1C[C@H](C)[C@@H](CN(C)CC2CCCCC2)Oc2ccc(NC(=O)Cn3cnnn3)cc2C1=O	-14	x	0	x	-1	-11
CSc1nc(N2CCOCC2)c2sccc2n1	-3	8.1*	2	-1	-6	-12
COc1ccc(Cl)cc1NC(=O)CN(C)C(=O)CCNC(=O)c1ccccc1OC	2	x	0	x	1	0
C[C@H](CO)N1C[C@H](C)[C@@H](CN(C)C(=O)Nc2cccc(C(F)(F)F)c2)OCc2cn(nn2)CCCC1=O	x	x	0	x	x	x
CCOC1=C2[C@H](c3cccs3)N(S(=O)(=O)c3ccc(C)cc3)C[C@H]2n2c(=O)n(-c3ccccc3)c(=O)n2C1	x	x	1	x	-9	x
O=C(Nc1scc(-c2ccccc2)c1C(=O)O)c1ccccc1Cl	-3	-1	0	-3	-2	-5
CCOC(=O)c1c(N)sc2c1CCSC2	-4	0	1	14*	-7	1
CC(C)C(=O)Nc1ccc(S(=O)(=O)Nc2nccc(/C=C/c3ccccc3)n2)cc1	3	-3	4.6*	-5	-4	1

Source: PubChem (The Scripps Research Institute Molecular Screening Center)
